The text below walks through data of ChEMBL document CHEMBL1138901, “Design, synthesis, and biological evaluation of the combinatorial library with a new spirodiketopiperazine scaffold. Discovery of novel potent and selective low-molecular-weight CCR5 antagonists” (J Med Chem, 2006).

The source made the active and inactive calls. The rule behind the calls is not given here.

For experiment [1], the target named is T1, C-C chemokine receptor type 2 (Homo sapiens, UniProt P41597). In words: Antagonist activity against human recombinant CCR2 expressed in CHO cells assessed as inhibition of human MCP1-stimulated calcium mobilization. Type of experiment: functional, cell-based. In a few lines:
(§1)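 Human chemokine receptor-overexpressing CHO cells were stimulated with the matching human endogenous ligand, and calcium mobilization was read out. Library members were tested at 30 µM. Crude products were dissolved in DMSO as 10 mM stocks and used without further purification.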

Experiment [2] deals with T2, C-C chemokine receptor type 5 (Homo sapiens, UniProt P51681). In words: Inhibition of radio-isotope labeled MIP1-alpha binding to human recombinant CCR5.
T2 sequence (P51681 whole entry): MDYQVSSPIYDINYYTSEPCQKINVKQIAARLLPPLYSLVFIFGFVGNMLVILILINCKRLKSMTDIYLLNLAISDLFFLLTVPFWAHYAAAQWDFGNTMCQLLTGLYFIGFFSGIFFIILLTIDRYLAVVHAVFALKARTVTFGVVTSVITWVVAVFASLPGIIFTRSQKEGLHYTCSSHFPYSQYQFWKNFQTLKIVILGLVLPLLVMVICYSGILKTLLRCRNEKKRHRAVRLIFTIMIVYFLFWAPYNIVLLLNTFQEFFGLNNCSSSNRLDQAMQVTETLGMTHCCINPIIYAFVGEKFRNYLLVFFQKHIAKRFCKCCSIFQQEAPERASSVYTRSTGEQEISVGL
The target in experiment [3] is T1, C-C chemokine receptor type 2. In words: Inhibition of radio-isotope labeled MCP1 binding to human recombinant CCR2.
Experiment [4] deals with Muscarinic acetylcholine receptor M3 (Homo sapiens, UniProt P20309). In words: Binding affinity to muscarinic M3 receptor.
Sequence of Muscarinic acetylcholine receptor M3 (P20309 whole entry): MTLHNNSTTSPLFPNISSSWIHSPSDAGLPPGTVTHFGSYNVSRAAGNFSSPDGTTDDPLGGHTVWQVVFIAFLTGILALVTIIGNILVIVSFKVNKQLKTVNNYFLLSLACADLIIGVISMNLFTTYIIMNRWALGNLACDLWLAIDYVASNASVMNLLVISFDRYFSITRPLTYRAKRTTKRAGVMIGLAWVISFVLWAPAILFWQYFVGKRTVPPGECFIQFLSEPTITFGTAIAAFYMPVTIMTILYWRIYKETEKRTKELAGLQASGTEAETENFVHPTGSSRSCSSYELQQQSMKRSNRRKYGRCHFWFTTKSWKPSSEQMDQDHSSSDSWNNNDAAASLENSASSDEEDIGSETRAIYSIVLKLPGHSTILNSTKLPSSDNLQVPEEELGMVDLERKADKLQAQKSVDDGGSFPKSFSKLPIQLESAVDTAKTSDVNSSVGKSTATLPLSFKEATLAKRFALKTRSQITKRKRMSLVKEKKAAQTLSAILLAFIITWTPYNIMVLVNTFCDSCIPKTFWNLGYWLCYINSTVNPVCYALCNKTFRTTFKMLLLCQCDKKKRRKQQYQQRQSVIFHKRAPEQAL
Experiment [5] concerns the target T3, C-X-C chemokine receptor type 4 (Homo sapiens, UniProt P61073). Briefly: Inhibition of radio-isotope labeled SDF1-alpha binding to human recombinant CXCR4.
Experiment [6] addresses Sigma non-opioid intracellular receptor 1 (Homo sapiens, UniProt Q99720). Briefly: Binding affinity to sigma receptor.
Experiment [7] concerns the target T2, C-C chemokine receptor type 5. Briefly: Antagonist activity against human recombinant CCR5 expressed in CHO cells assessed as inhibition of human MIP-1-alpha-stimulated calcium mobilization. It counts as functional, cell-based. In a few lines:
as §1
A general note: A change in cytosolic calcium serves as a functional read-out for many receptors and channels.

Experiment [8] relates to Human immunodeficiency virus 1. Briefly: Antiviral activity against T cell tropic HIV1 X4. It counts as functional, organism-based.
For experiment [9], the target named is T3, C-X-C chemokine receptor type 4. Briefly: Antagonist activity against human recombinant CXCR4 expressed in CHO cells assessed as inhibition of human SDF1-alpha-stimulated calcium mobilization. Type of experiment: functional, cell-based. In a few lines: as §1
For experiment [10], the target named is C-C chemokine receptor type 4 (Homo sapiens, UniProt P51679). Briefly: Antagonist activity against human recombinant CCR4 expressed in CHO cells assessed as inhibition of human […]-stimulated calcium mobilization. Type of experiment: functional, cell-based. The procedure, abridged: as §1
Sequence of C-C chemokine receptor type 4 (P51679 whole entry, looked up): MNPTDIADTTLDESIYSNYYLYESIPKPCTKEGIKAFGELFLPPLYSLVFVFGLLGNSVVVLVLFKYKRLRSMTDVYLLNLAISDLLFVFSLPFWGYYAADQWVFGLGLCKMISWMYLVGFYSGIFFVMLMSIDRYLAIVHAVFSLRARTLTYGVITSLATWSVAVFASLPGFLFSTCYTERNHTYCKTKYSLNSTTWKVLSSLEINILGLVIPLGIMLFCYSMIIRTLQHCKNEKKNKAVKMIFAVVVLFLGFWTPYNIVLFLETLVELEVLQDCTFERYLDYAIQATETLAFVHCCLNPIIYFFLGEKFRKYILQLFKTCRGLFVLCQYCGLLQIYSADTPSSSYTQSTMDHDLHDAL

T3 sequence (P61073 whole entry): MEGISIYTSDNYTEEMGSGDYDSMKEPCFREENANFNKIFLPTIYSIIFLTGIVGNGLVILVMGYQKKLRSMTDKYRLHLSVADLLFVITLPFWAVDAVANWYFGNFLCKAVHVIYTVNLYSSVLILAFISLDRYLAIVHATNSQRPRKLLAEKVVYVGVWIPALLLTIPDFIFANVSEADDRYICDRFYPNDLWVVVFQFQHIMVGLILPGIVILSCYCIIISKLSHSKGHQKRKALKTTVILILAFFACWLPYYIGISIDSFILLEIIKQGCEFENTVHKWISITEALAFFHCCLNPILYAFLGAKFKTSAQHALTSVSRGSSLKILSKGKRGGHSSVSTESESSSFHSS
T1 sequence (P41597 whole entry): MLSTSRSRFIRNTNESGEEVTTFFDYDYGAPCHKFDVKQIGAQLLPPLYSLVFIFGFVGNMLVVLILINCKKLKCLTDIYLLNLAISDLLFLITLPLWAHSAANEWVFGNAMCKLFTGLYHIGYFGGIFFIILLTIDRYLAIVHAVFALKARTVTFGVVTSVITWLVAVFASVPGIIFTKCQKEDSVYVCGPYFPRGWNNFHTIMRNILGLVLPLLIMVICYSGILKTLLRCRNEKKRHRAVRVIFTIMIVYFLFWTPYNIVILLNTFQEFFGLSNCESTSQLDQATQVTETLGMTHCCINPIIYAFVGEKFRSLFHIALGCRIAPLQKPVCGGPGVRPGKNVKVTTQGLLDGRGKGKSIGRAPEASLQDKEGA
Sequence of Sigma non-opioid intracellular receptor 1 (Q99720 whole entry): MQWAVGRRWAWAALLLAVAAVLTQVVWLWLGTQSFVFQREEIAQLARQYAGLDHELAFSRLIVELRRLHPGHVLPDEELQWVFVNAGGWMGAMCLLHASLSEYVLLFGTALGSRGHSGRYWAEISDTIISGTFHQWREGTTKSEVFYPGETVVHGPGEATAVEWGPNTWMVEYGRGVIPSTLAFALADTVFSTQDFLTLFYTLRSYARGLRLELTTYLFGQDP

As to `CCCCN1C(=O)C(CC2CCCCC2)NC(=O)C12CCN(Cc1ccc3c(c1)OCCO3)CC2` (stereo unspecified), the IC50 is greater than 10 µM in experiment [1]; 0.0025 µM in [2]; greater than 10 µM in experiment [3]; 2.07 µM in experiment [4]; greater than 10 µM in experiment [5]; 0.183 µM in experiment [6]. Besides, the IC50 is 0.02 µM in experiment [7] and greater than 10 µM in experiment [9]. The result in experiment [8] was inactive.
`CC(C)C[C@@H]1NC(=O)C2(CCN(Cc3ccccc3)CC2)N(Cc2ccccc2)C1=O`: the IC50 in experiment [1] was greater than 30 µM; in experiment [10] it was greater than 30 µM; in experiment [7] it was 3.2 µM; in experiment [9], greater than 30 µM. Also, the result in experiment [8] was inactive.
Take `C=CCOc1ccc(CN2CCC3(CC2)C(=O)NC(CC2CCCCC2)C(=O)N3CCCC)cc1` (stereo unspecified): the IC50 in [1] was greater than 10 µM; in [2], 0.011 µM; in experiment [3] it was greater than 10 µM; in experiment [5] it was greater than 10 µM; in experiment [7], 0.05 µM; in experiment [9] it was greater than 10 µM. Besides, the result in experiment [8] was inactive.
As for `CCCCN1C(=O)C(CC(C)C)NC(=O)C12CCN(Cc1ccccc1)CC2` (stereo unspecified), the IC50 in [1] was greater than 30 µM; in experiment [2], 0.56 µM; in [10] it was greater than 30 µM; in experiment [5], greater than 10 µM; in experiment [7], 0.9 µM; in experiment [9], greater than 30 µM. In experiment [8], the result was inactive.
`CCCN1C(=O)[C@H](CC(C)C)NC(=O)C12CCN(CCCCCCc1ccccc1)CC2`: the IC50 in experiment [1] was greater than 10 µM; in [10], greater than 10 µM; in [7] it was 2 µM; in experiment [9], greater than 10 µM. Further, the result in experiment [8] was inactive.
Consider `CCCN1C(=O)[C@@H](CC2CCCCC2)NC(=O)C12CCN(CCCCCCc1ccccc1)CC2`, for which the IC50 in experiment [1] was greater than 10 µM; in [2] it was 0.86 µM; in experiment [10] it was greater than 10 µM; in [5] it was greater than 10 µM; in [7] it was 0.27 µM; in experiment [9] it was greater than 10 µM. Besides, the result in [8] was inactive.
Regarding `CCCCN1C(=O)C(CC(C)C)NC(=O)C12CCN(Cc1ccc3c(c1)OCCO3)CC2` (stereo unspecified), the IC50 in experiment [1] was greater than 10 µM; in [2] it was 0.02 µM; in [3], greater than 10 µM; in experiment [5], greater than 10 µM; in experiment [7], 0.17 µM; in experiment [9], greater than 10 µM. The outcome in [8] was inactive.
Take `CCCCN1C(=O)C(CC(C)C)NC(=O)C12CCN(Cc1ccc(Oc3ccccc3)cc1)CC2` (stereo unspecified): the IC50 was greater than 10 µM in experiment [1]; 0.083 µM in experiment [2]; greater than 10 µM in experiment [3]; greater than 10 µM in experiment [5]; 0.12 µM in [7]; greater than 10 µM in [9]. The result in [8] was inactive.
For `CCCN1C(=O)C(CC(C)C)NC(=O)C12CCN(Cc1ccc(Oc3ccccc3)cc1)CC2` (stereo unspecified), the half-inhibitory concentration (IC50) in experiment [1] was greater than 30 µM; in experiment [2], 0.017 µM; in experiment [10], greater than 30 µM; in experiment [3] it was greater than 30 µM; in experiment [5], greater than 30 µM; in experiment [7] it was 0.5 µM. The IC50 in experiment [9] is greater than 30 µM. Also, in experiment [8], the outcome was inactive.
Consider `CCCCN1C(=O)C(CC2CCCCC2)NC(=O)C12CCN(Cc1ccc(OC)cc1)CC2` (stereo unspecified), for which the IC50 in experiment [1] was greater than 30 µM; in experiment [2], 0.0045 µM; in experiment [3], greater than 30 µM; in experiment [5] it was greater than 30 µM; in experiment [7], 0.12 µM; in experiment [9] it was greater than 30 µM. In addition, in experiment [8], the result was inactive.
Consider `CCCCN1C(=O)C(CC(C)C)NC(=O)C12CCN(CCCCCCc1ccccc1)CC2` (stereo unspecified), for which the IC50 is greater than 10 µM in [1]; 0.038 µM in experiment [2]; greater than 10 µM in experiment [10]; greater than 10 µM in experiment [3]; greater than 10 µM in experiment [5]; 0.27 µM in [7]. Moreover, in experiment [9], the IC50 stood at 6.7 µM. For the same molecule, the result in [8] was inactive.
Turning to `CCCCN1C(=O)C(CC2CCCCC2)NC(=O)C12CCN(Cc1ccc(Oc3ccccc3)cc1)CC2` (stereo unspecified), the IC50 was greater than 10 µM in experiment [1]; 0.0061 µM in experiment [2]; greater than 10 µM in [3]; greater than 10 µM in experiment [5]; 0.17 µM in experiment [7]; greater than 10 µM in [9]. Also, in [8], the result was inactive.
On to `CCCN1C(=O)[C@@H](CC(C)C)NC(=O)C12CCN(CCCCCCc1ccccc1)CC2`, for which the IC50 in [1] is greater than 10 µM; in experiment [10], greater than 10 µM; in experiment [7] it was 3 µM; in [9] it was greater than 10 µM. Moreover, the outcome in experiment [8] was inactive.
With `CCCN1C(=O)[C@H](CC2CCCCC2)NC(=O)C12CCN(CCCCCCc1ccccc1)CC2`, the IC50 is greater than 10 µM in experiment [1]; 0.61 µM in [2]; greater than 10 µM in experiment [10]; greater than 10 µM in experiment [5]; 0.3 µM in [7]; greater than 10 µM in experiment [9]. Besides, in [8], the outcome was inactive.
As to `CC(C)C[C@H]1NC(=O)C2(CCN(Cc3ccccc3)CC2)N(Cc2ccccc2)C1=O`, the IC50 was greater than 30 µM in experiment [1], greater than 30 µM in [10], 7.6 µM in [7] and greater than 30 µM in [9]. Moreover, the outcome in experiment [8] was inactive.

What is called IC50 is the concentration at which inhibition is half-maximal.
